A selection follows.
Apaf-1 act = activators of human Apaf-1 apoptosome, primary screen, biochemical, DEVD-Rh110 fluorescence, uHTS | Apoptotic protease-activating factor 1 (Homo sapiens), O14727 | Apaf-1 apoptosome caspase-3 activation; active compounds read low | activity change, negative = activation, % at 20 µM | actives 0.31% (n = 330,000) | AID 489031, 2010;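 active = activity change at or below -40% at 20 µM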
Target sequence (O14727 whole entry, looked up): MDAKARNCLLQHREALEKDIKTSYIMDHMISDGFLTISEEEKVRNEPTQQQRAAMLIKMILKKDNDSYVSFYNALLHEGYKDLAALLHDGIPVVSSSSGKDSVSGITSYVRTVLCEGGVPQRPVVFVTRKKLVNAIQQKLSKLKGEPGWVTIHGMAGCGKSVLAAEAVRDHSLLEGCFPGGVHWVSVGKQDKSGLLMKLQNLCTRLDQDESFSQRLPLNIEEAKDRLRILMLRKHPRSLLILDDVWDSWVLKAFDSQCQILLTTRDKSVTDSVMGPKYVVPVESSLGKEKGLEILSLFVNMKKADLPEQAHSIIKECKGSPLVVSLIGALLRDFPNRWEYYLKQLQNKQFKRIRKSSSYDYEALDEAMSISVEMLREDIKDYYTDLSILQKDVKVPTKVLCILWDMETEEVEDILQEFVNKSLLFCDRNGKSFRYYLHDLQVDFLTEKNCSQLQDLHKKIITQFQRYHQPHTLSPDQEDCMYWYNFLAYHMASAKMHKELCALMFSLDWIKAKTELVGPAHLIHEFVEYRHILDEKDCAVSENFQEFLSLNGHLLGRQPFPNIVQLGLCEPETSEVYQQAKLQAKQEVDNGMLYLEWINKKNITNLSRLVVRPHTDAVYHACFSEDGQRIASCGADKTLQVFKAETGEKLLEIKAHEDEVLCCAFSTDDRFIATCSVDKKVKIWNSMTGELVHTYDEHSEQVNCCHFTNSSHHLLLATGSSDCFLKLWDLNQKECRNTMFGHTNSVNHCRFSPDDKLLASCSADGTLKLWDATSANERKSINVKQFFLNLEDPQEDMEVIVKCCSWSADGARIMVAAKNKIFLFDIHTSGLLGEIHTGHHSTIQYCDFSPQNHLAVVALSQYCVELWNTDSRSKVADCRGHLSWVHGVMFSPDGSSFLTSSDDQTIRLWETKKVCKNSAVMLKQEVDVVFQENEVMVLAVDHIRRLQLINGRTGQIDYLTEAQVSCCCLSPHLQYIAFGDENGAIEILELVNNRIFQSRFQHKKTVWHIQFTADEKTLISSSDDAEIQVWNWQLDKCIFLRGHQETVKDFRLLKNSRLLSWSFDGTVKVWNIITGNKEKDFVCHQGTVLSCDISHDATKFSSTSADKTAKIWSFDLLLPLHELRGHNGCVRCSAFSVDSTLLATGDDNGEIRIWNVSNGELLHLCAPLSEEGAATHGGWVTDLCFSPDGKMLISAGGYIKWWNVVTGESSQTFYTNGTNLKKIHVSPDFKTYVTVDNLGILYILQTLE
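Material: reconstituted apoptosome of Apaf-1, cytochrome c, caspase-9, procaspase-3; times: 30 min preincubation, 50 min reaction, room temperature; measured by: fluorescence, 540 nm emission, 480 nm excitation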
Rh110 interf act = Rh110 fluorescence interference by putative Apaf-1 activators, confirmation, artefact control for Apaf-1 activator project, biochemical, 20 µM | shares compounds with Apaf-1 act | quenched caspase reaction, Ex480/Em540 | fluorescence interference (activity change), % at 20 µM, hits read low | 980 tested, under 10 active;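 active = mean activity change at or below -40% when tested at 20 µM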
Apaf-1 act conf = Apaf-1 activators, single-dose retest, confirmation, biochemical, fluorescence, DEVD-Rh110, 20 µM; actives 5% (n = 980); reconstituted apoptosome caspase-3 activity; active compounds read low; shares compounds with Apaf-1 act; activity change, negative = activation, % at 20 µM;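 active = mean activity change at or below -40%, meaning activation of 40% or more, at 20 µM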
* marks the source's active call; other numbers are inactive results; . = not tested or not shown.

SMILES | Apaf-1 act | Rh110 interf act | Apaf-1 act conf
CC(=O)N=Cc1c(C)c(C#N)c(=O)n(C)c1O | 43.9 | . | .
CCC(Cc1ccccc1)NC(=O)CCn1cccc1 (stereo not drawn) | -219.5* | 1.7 | 2.5
CN1CCN(c2ccccc2NC(=O)c2ccc(-c3ccc(Cl)c(Cl)c3)o2)CC1 | 46.0 | . | .
Cc1ccc(C)c(S(=O)(=O)C(C#N)c2nc3ccccc3nc2N2CCCC2)c1 (stereo not drawn) | 87.4 | . | .
N#Cc1c(N)n(CCc2ccc(F)cc2)c2nc3ccccc3nc12 | 82.2 | . | .
CC(C)(C)c1ccc(C(O)CCCN2CCC(C(O)(c3ccccc3)c3ccccc3)CC2)cc1 (stereo not drawn) | 52.9 | . | .
CS(=O)(=O)N(Cc1ccc(C(=O)NN=C2CCCCCC2)cc1)c1ccccc1 | -481.9* | 2.1 | 13.6
Oc1ccc(N=Cc2ccc(-c3cccs3)s2)cc1 | 95.8 | . | .
O=C(NCC1CCCO1)c1ccc(Br)s1 (stereo not drawn) | -522.3* | -0.5 | 11.2
CCN(C(=O)Cn1c(=O)n2nc(CCn3nc(C)cc3C)nc2c2ccccc21)c1cccc(C)c1 | -290.9* | 9.0 | 15.6
COC(=O)c1cccc(C23CC4(C2)[C@H](CN(CC2CCCCC2)[C@@H]4c2ccccc2)C3c2ccccc2)c1 (stereo partly drawn) | 40.3 | . | .
Nc1cccc2cnccc12 | 66.5 | . | .
CCC(C)c1ccccc1NC(=O)COC(=O)c1ccc2[nH]c3c(c2c1)CCCC3 (stereo not drawn) | -169.7* | 19.6 | 22.2
O=C(COc1ccccc1)N1CCN=C1SCc1ccc(F)cc1 | 56.4 | . | .
Cc1ccc(N=Cc2cccc(O)c2O)c(C)c1 | 93.3 | . | .
COC(=O)c1cccnc1-n1c(=O)c2cccnc2n(Cc2cccc([N+](=O)[O-])c2)c1=O | -65.2* | -1.9 | 12.2
CC/C(=C(\c1ccccc1)c1ccc(OCCN(C)C)cc1)c1ccccc1 | 68.8 | . | .
Fc1ccc(CN2CCSCC2)cc1Br | -115.5* | -7.0 | 8.8
CCc1cccc(C)c1NC(=S)NCc1ccc2c(c1)cc(C)n2C | 54.6 | . | .
CCc1noc(C)c1C(=O)N1CCN(S(=O)(=O)c2c(C)cc(C)cc2C)CC1 | 57.3 | . | .
CCOc1cccc(N(C(=O)C2COc3ccccc3O2)C(C(=O)NC2CCCCC2)c2ccc(O)cc2)c1 (stereo not drawn) | 46.7 | . | .
CCCCC(CC)CN1C(=O)/C(=C/c2ccncc2)SC1=S (stereo not drawn) | 41.9 | . | .
O=C(CNc1cccc2ccccc12)N/N=C/c1ccccn1 | 48.2 | . | .
CC(C)OP(=O)(OC(C)C)C(Nc1ccccn1)c1ccc(F)cc1 (stereo not drawn) | 54.9 | . | .
COc1ccc([N+](=O)[O-])cc1NC1C2CC3CC(C2)CC1C3 (stereo not drawn) | -522.4* | 9.2 | 12.1
SMILES | Apaf-1 act | Rh110 interf act | Apaf-1 act conf
COc1ccc(N)cc1-n1c(C)ccc1C | 83.7 | . | .
CC(=O)Nc1cccc(C(=O)NC(C)c2ccc(-n3ccnc3)cc2)c1 (stereo not drawn) | 40.7 | . | .
CCNC1=C(Cl)C(=O)c2ccccc2C1=O | 51.3 | . | .
Cc1cc(=O)[nH]c(N/N=C/c2ccc(Cl)c([N+](=O)[O-])c2)n1 | -73.4* | 4.4 | 9.2
CCc1ccc(NC2=CC(=O)C(=O)c3ccccc32)cc1 | 91.7 | . | .
Cc1cc(C(=O)OCC(=O)NC(=O)c2cccn2C)c2ccccc2n1 | -126.7* | 8.8 | 14.3
O=C(C1CCCN(S(=O)(=O)c2cnc[nH]2)C1)N1CCN(Cc2ccccc2)CC1 (stereo not drawn) | 40.5 | . | .
COc1cc2oc3ccccc3c2cc1N(CC(=O)N1CCCCC1)S(=O)(=O)c1ccc(C)cc1 | -236.4* | -8.2 | 15.6
CCN(CC)CCOC(=O)c1ccc(NC(=O)CCCN2C(=O)/C(=C\c3cccs3)SC2=S)cc1 | 59.9 | . | .
CCc1ccc(OCC(=O)N/N=C2\CC(=O)c3ccccc32)cc1 | 83.6 | . | .
CCN1CCN(CCc2nc3cc(NC(=O)COc4ccccc4)ccc3n2C)CC1 | 51.0 | . | .
Cc1ccccc1OCc1n(CC(=O)OC2CC(C)CCC2C(C)C)c2ccccc2[n+]1C (stereo not drawn) | 47.3 | . | .
c1coc(-c2nnc(-c3ccco3)nn2)c1 | 84.3 | . | .
O=C(Nc1ccc2nsnc2c1)N1CCCCC1 | 72.7 | . | .
O=C(NC1=C(Nc2ccc(Cl)cc2)C(=O)c2ccccc2C1=O)c1ccccc1 | 53.5 | . | .
Cc1cc(C)c2nc(N(CCCN(C)C)C(=O)c3ccc4c(c3)CCCC4)sc2c1 | 42.2 | . | .
C#CCOCCOCCOCCNc1nc(N2CCN(C(=O)CCCCCCCCCCNC(=O)[C@H](CCC(=O)O)n3cc(CCCCCN)nn3)CC2)nc(N2CCN(C(=O)CCCCCCCCCCNC(=O)[C@@H]([C@H](C)O)n3cc(C)nn3)CC2)n1 | 50.9 | . | .
O=C(NC(Cc1ccc2c(c1)OCO2)C(=O)NC(Cc1ccccc1)C(=O)O)c1ccccc1 (stereo not drawn) | -41.7* | . | .
O=C1N=C(N2CCN(Cc3ccccc3)CC2)S/C1=C/c1cccs1 | -408.0* | 10.9 | 20.4
Cc1cc(C)nc(/N=c2/ssnc2Cl)c1 | 71.1 | . | .
N#CCCS(=O)(=O)c1ccc(N)cc1 | -61.4* | -0.1 | 5.4
O=C(Nc1nc(-c2ccccc2)cs1)c1ccc(N2CCOCC2)c([N+](=O)[O-])c1 | -45.5* | -4.1 | 7.4
O=c1cccccc1NCc1ccccc1 | 44.5 | . | .
O=C(Nc1ccccc1O)c1ccc2c(c1)C(=O)N(Cc1ccco1)C2=O | -93.2* | -8.7 | 5.4
CCc1nc2ccc(C(=O)N3CCN(c4ccccc4)CC3)cc2nc1CC | -504.8* | 4.1 | 12.3
SMILES | Apaf-1 act | Rh110 interf act | Apaf-1 act conf
CCCCCCCCCCCCCCCC(O)C(N)CO (stereo not drawn) | 80.2 | . | .
O=C(Nc1ccncc1NC(=O)c1cccc([N+](=O)[O-])c1)c1cccc([N+](=O)[O-])c1 | -40.3* | -1.7 | -1.3
Cc1cc(NC(=O)CCSc2ccccc2)ccc1Br | -65.0* | 15.1 | 22.0
O=C(Cn1c(-c2ccccn2)nc2ccccc21)N/N=C/c1ccccn1 | -44.3* | -0.3 | 9.9
Cc1cccc(NC2=C(NC(=O)c3ccccc3)C(=O)c3ccccc3C2=O)c1 | 73.4 | . | .
COC1=C(Nc2ccccc2OC)C(=O)c2ccccc2C1=O | 54.5 | . | .
Cc1cc(N)ccc1N1CCCC1 | 65.1 | . | .
O=C(c1ccco1)N1CCN(C(=O)c2cn(-c3ccccc3)nc2-c2ccc(F)cc2)CC1 | 72.0 | . | .
CCN1CCN(C2=C(NS(=O)(=O)c3ccccc3)C(=O)c3ccccc3C2=O)CC1 | 82.5 | . | .
CC(C)[C@H](CO)Nc1nc(Nc2ccc(Cl)c(C(=O)O)c2)c2ncn(C(C)C)c2n1 | 43.7 | . | .
CC(=O)CC(c1ccccc1)c1c(O)c2ccccc2oc1=O (stereo not drawn) | 3.9 | . | .
O=C(Nc1ccc(Cl)c(Cl)c1)Nc1nc(-c2ccccc2)cs1 | -366.0* | 11.4 | 15.8
CN1CCN(c2ccc(NC(=O)c3cc(S(N)(=O)=O)ccc3N3CCOCC3)cc2)CC1 | 40.2 | . | .
